In ChEMBL document CHEMBL3392956, “Evaluation of synthetic naphthalene derivatives as novel chemical chaperones that mimic 4-phenylbutyric acid” (Bioorg Med Chem Lett, 2015) one finds Activity data, which are given here for 12 compounds.

Calls of active or inactive are those of the source. The rule behind the calls is not given here.

Data set [1] is described as follows: Chemical chaperone activity assessed as suppression of alpha-lactalbumin-bovine serum albumin aggregation at 0.3 mM by turbidity assay. The format is physicochemical. The settings on record: 300 µM. In a few lines: (§1)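 Reduced alpha-lactalbumin (r-LA) was made by incubating LA with 5 mM dithiothreitol and 2.5 mM EDTA for 30 min at 25 °C. Aggregation was started at 37 °C by adding denatured bovine serum albumin, with DMSO vehicle or compound present. Turbidity was read as optical density at 488 nm and expressed relative to the matching controls. Values are means ± SE of four independent experiments.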

The test system of another data set is SH-SY5Y. Description: Protection against ER stress-induced human SH-SY5Y cell damage assessed as cell viability at 0.1 mM after 48 hrs by crystal violet assay. The format is functional, cell-based. In a few lines:
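Human neuroblastoma SH-SY5Y cells stably expressing Pael-R–FLAG were incubated with or without compound at 0.1, 0.5 or 1.0 mM for 48 h. Viability was determined by crystal violet assay. Values are means ± SE of three independent experiments.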

Data set [2] is described as follows: Chemical chaperone activity assessed as suppression of alpha-lactalbumin-bovine serum albumin aggregation at 3 mM by turbidity assay. The format is physicochemical. The settings on record: 3000 µM. In a few lines: as §1

On to `COc1ccc(CCC(=O)O)c2ccccc12`, for which the result in data set [1] was Active. Besides, in the data set on SH-SY5Y, the outcome was Active.

For `COc1ccc2ccccc2c1CCC(=O)O`, in data set [1], the outcome was Active. Besides, in the data set with SH-SY5Y, the outcome was Active.

With `O=C(O)CCCc1ccccc1`, the result in data set [2] was Active. In the data set with SH-SY5Y, the outcome was Active.

As for `COc1ccc2cc(CCC(=O)O)ccc2c1`, the result in data set [1] was Active. The result with SH-SY5Y was Active.

Take `COc1ccc2ccccc2c1/C=C/C(=O)O`: in data set [1], the outcome was Active. Also, in the data set with SH-SY5Y, the result was Active.

`COc1ccc2cc(CC/C=C/C(=O)O)ccc2c1`: the outcome in data set [1] was Active. In addition, the outcome with SH-SY5Y was Active.

For `COc1ccc2ccccc2c1CCCCC(=O)O`, the outcome in data set [1] was Active. Moreover, in the data set with SH-SY5Y, the result was Active.

Turning to `COc1ccc2ccccc2c1CC/C=C/C(=O)O`, in data set [1], the outcome was Active. In addition, the outcome in the data set on SH-SY5Y was Active.

With `COc1ccc2cc(/C=C/C(=O)O)ccc2c1`, the result in data set [1] was Active. The outcome in the data set with SH-SY5Y was Active.

Take `COc1ccc(/C=C/C(=O)O)c2ccccc12`: the outcome in data set [1] was Active. Further, the result with SH-SY5Y was Active.

As to `COc1ccc(CCCCC(=O)O)c2ccccc12`, the result in data set [1] was Active. In the data set on SH-SY5Y, the outcome was Active.

For `COc1ccc2cc(CCCCC(=O)O)ccc2c1`, the outcome in data set [1] was Active. Further, the outcome with SH-SY5Y was Active.
